Laboratory results from the M2OR odorant receptor database.
Changes are numbered by the printed parent chain.

Columns and labels:
Conditions in all cases: stereoisomer not certain
OR5K3 (Homo sapiens) = target: T1, OR5K3 (Homo sapiens) (UniProt A6NET4)
T1 sequence (whole entry): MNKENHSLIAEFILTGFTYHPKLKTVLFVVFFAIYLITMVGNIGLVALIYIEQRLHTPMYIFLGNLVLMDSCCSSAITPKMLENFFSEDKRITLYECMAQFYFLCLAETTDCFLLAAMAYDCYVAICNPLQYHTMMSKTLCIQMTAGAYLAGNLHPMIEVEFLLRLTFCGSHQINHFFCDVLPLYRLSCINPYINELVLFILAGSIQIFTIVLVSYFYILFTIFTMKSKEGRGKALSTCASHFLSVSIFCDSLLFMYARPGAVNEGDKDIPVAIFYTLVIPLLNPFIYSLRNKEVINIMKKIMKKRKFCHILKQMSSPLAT
Outline: (§1)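 Each entry records the cell line, G-protein, co-transfected protein and tags used. Methods varied with the source, often transient luciferase assays in mammalian cell lines. A receptor–molecule pair is called responsive (active) if the original authors judged its signal statistically different from baseline and non-responsive (inactive) otherwise.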

OR5K4 (Homo sapiens) = target: T2, OR5K4 (Homo sapiens) (UniProt A6NMS3)
T2 sequence (whole entry): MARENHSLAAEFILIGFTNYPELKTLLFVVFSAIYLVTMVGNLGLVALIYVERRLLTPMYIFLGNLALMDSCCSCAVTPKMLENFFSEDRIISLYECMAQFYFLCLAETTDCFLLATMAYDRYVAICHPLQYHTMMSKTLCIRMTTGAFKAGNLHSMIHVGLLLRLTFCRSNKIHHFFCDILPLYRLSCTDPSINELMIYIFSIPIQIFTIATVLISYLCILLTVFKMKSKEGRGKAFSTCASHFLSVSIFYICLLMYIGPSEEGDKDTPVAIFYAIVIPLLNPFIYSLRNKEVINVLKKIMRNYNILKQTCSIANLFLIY
Outline: as §1

OR5L1 (Homo sapiens) = target: T3, OR5L1 (Homo sapiens) (UniProt Q8NGL2)
T3 sequence (whole entry): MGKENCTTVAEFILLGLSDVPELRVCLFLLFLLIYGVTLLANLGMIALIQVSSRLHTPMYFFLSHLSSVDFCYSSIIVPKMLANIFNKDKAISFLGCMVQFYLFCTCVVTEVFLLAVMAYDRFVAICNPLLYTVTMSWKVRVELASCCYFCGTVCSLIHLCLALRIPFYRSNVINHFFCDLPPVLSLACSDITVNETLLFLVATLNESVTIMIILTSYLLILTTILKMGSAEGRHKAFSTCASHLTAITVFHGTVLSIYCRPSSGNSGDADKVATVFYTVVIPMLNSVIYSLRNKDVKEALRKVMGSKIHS
Outline: as §1

OR5L2 (Homo sapiens) = target: T4, OR5L2 (Homo sapiens) (UniProt Q8NGL0)
T4 sequence (whole entry): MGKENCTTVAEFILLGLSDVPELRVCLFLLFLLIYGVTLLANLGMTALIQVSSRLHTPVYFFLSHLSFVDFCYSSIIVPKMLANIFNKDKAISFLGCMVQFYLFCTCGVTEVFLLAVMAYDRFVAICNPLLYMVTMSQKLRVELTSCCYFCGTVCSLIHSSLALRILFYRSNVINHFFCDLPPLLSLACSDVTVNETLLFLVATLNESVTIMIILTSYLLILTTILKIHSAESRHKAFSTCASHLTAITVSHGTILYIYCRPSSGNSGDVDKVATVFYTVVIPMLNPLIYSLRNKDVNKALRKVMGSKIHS
Outline: as §1

OR5M1 (Homo sapiens) = target: T5, OR5M1 (Homo sapiens) (UniProt Q8NGP8)
T5 sequence (whole entry): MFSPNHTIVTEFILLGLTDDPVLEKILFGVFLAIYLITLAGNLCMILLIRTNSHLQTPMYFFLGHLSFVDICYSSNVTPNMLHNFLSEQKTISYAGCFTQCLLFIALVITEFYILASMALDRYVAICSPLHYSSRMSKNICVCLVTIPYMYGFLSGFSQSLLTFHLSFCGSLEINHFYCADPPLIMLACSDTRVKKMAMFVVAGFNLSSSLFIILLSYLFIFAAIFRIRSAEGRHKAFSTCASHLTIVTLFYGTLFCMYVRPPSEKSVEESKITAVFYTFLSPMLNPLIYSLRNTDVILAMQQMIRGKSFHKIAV
Outline: as §1

OR5M1 T295R M301I = tested on: T6, OR5M1 T295R M301I
T6 sequence (whole entry): T5 sequence (whole entry) with T295R, M301I
Outline: as §1

OR5M10 (Homo sapiens) = target: T7, OR5M10 (Homo sapiens) (UniProt Q6IEU7)
T7 sequence (whole entry): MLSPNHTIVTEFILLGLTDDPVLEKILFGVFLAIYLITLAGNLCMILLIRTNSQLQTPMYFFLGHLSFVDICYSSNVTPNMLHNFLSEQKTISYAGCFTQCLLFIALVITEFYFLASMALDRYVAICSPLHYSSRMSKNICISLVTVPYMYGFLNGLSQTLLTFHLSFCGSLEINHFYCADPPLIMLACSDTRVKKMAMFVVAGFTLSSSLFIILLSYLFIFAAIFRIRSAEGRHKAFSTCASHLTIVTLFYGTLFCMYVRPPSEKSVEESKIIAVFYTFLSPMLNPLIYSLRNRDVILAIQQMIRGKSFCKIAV
Outline: as §1

OR5M11 (Homo sapiens) = target: T8, OR5M11 (Homo sapiens) (UniProt Q96RB7)
T8 sequence (whole entry): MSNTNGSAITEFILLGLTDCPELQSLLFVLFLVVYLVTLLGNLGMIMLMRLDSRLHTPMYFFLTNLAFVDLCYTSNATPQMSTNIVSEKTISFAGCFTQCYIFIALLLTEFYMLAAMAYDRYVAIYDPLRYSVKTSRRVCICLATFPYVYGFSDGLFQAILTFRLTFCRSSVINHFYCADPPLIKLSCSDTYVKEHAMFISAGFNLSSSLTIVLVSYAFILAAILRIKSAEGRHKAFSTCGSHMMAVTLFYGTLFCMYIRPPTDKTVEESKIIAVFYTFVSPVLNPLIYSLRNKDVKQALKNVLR
Outline: as §1

OR5M3 (Homo sapiens) = target: T9, OR5M3 (Homo sapiens) (UniProt Q8NGP4)
T9 sequence (whole entry): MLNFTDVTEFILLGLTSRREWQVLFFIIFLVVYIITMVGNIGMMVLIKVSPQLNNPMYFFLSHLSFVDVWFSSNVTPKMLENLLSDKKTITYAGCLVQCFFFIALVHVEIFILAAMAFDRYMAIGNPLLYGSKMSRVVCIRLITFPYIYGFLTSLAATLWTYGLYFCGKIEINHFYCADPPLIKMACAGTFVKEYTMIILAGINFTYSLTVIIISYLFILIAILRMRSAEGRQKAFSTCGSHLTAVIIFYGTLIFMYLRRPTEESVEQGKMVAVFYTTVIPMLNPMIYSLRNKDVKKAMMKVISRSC
Outline: as §1

OR5M3 N3Y A156T = tested on: T10, OR5M3 N3Y A156T
T10 sequence (whole entry): T9 sequence (whole entry) with N3Y, A156T
Outline: as §1

Measured: odorant receptor agonist call

CC1=NC(C)C(C)S1 (stereo not drawn)
inactive: all assays above

CCCCCC(S)C(C)CO (stereo not drawn)
not listed: OR5M1 T295R M301I | OR5M3 N3Y A156T
inactive: all other assays above

CCc1ncc(C)nc1CC
inactive: OR5K3 (Homo sapiens) | OR5K4 (Homo sapiens) | OR5M3 (Homo sapiens)

CCc1nccnc1C(C)=O
inactive: OR5K3 (Homo sapiens) | OR5K4 (Homo sapiens)

CCc1nccnc1CC
inactive: OR5K3 (Homo sapiens) | OR5K4 (Homo sapiens)

CCC(S)C(C)CO (stereo not drawn)
not listed: OR5M1 T295R M301I | OR5M3 N3Y A156T
inactive: all other assays above

CC1=C(O)C(=O)C(C)O1 (stereo not drawn)
active: OR5M3 (Homo sapiens)
inactive: all other assays above

CC1=C(O)C(=O)OC1C (stereo not drawn)
inactive: all assays above

COc1nccnc1C(C)C
inactive: OR5K3 (Homo sapiens) | OR5K4 (Homo sapiens) | OR5M3 (Homo sapiens)

CC(=O)c1nccnc1C
inactive: OR5K3 (Homo sapiens) | OR5K4 (Homo sapiens)

Cc1cnc(C)cn1
inactive: OR5K3 (Homo sapiens) | OR5K4 (Homo sapiens)

CCC(C)c1nccnc1OC (stereo not drawn)
inactive: OR5K3 (Homo sapiens) | OR5K4 (Homo sapiens) | OR5M3 (Homo sapiens)

CCCC(S)CCOC(C)=O (stereo not drawn)
inactive: all assays above

C=Cc1cnccn1
inactive: OR5K3 (Homo sapiens) | OR5K4 (Homo sapiens)

COc1cnccn1
inactive: OR5K3 (Homo sapiens) | OR5K4 (Homo sapiens)

Cc1cnccn1
inactive: OR5K3 (Homo sapiens) | OR5K4 (Homo sapiens)

CC1CCc2nccnc21 (stereo not drawn)
inactive: OR5K3 (Homo sapiens) | OR5K4 (Homo sapiens)

CC(=O)c1cnccn1
inactive: OR5K3 (Homo sapiens) | OR5K4 (Homo sapiens) | OR5M3 (Homo sapiens)

CCC1OC(C)=C(O)C1=O (stereo not drawn)
active: OR5M3 (Homo sapiens)
inactive: all other assays above

CC(CO)CS (stereo not drawn)
not listed: OR5M1 T295R M301I | OR5M3 N3Y A156T
inactive: all other assays above

CCCCCCC=CCCC=O
inactive: all assays above

Cc1nccnc1C
inactive: OR5K3 (Homo sapiens) | OR5K4 (Homo sapiens)

CCc1nccnc1OC
inactive: OR5K3 (Homo sapiens) | OR5K4 (Homo sapiens)

CCCCCC(=O)C(C)C(C)=O (stereo not drawn)
not listed: OR5M1 T295R M301I | OR5M3 N3Y A156T
inactive: all other assays above

Cc1cncc(C)n1
inactive: OR5K3 (Homo sapiens) | OR5K4 (Homo sapiens)

COc1nccnc1CC(C)C
inactive: OR5K3 (Homo sapiens) | OR5K4 (Homo sapiens) | OR5M3 (Homo sapiens)

CCC1OC(=O)C(O)=C1C (stereo not drawn)
inactive: all assays above

CC1CCCCCCCCCCCCC(=O)C1 (stereo not drawn)
not listed: OR5L2 (Homo sapiens) | OR5M1 T295R M301I | OR5M3 N3Y A156T
inactive: all other assays above

CCc1nccnc1C
inactive: OR5K3 (Homo sapiens) | OR5K4 (Homo sapiens)

CC(=O)c1c(C)c([N+](=O)[O-])c(C(C)(C)C)c([N+](=O)[O-])c1C
not listed: OR5L2 (Homo sapiens) | OR5M1 T295R M301I | OR5M3 N3Y A156T
inactive: all other assays above

CCCCC(S)C(C)CO (stereo not drawn)
active: OR5M11 (Homo sapiens)
not listed: OR5M1 T295R M301I | OR5M3 N3Y A156T
inactive: all other assays above

Cc1cnc(C)c(C)n1
inactive: all assays above
